Results as given in ChEMBL document CHEMBL4715793 (J Med Chem, 2016).
Active and inactive are the calls of the source. The rule behind the calls is not given here.

Key:
[1] = Selectivity index, ratio of CC50 for cytotoxicity against human Huh7.5 cells assessed as reduction in cell viability incubated for 72 hrs by MTT assay to EC50 for antiviral activity against HCV genotype 2a J6/JFH/JC1 infected in human Huh7.5 cells assessed as reduction in viral RNA levels measured after 72 hrs by qRT-PCR analysis; format: toxicity, cell-based; settings: read-out: Ratio CC50/EC50
[2] = Antiviral activity against HCV subtype 2a J6/JFH/JC1 infected in human Huh7.5 cells assessed as reduction in viral RNA levels measured after 72 hrs by qRT-PCR analysis; settings: Hepatitis C virus, J6/JFH/JC1, Huh7.5, 72 h
[3] = Cytotoxicity against human Huh7.5 cells assessed as reduction in cell viability incubated for 72 hrs by MTT assay; format: cell-based
Procedure, shortened: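 Huh7.5 cells seeded at 3 × 10^4/cm2, grown 24 h, then exposed to compound for 72 h. Viability read by MTT assay. CC50 by Reed & Muench method, mean ± SD from three independent experiments.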

Hepatitis C virus [4] = test: Antiviral activity against HCV J6/JFH/JC1 harboring S282T mutant infected in human Huh7.5 cells assessed as inhibition of viral replication measured after 72 hrs by qRT-PCR analysis; format: functional, organism-based, Hepacivirus hominis; settings: J6/JFH/JC1, Huh7.5, 72 h
[5] = molecular target: T1, Chondroitin sulfate N-acetylgalactosaminyltransferase 1 (Homo sapiens) (UniProt Q8TDX6); test: Destabilization of CSGalNacT-1 in human Huh7.5 cells assessed as down regulation of CSGalNacT-1 protein levels measured after 72 hrs by Western blot analysis; format: cell-based; settings: dose 0.2-25 µM
T1 sequence (whole entry): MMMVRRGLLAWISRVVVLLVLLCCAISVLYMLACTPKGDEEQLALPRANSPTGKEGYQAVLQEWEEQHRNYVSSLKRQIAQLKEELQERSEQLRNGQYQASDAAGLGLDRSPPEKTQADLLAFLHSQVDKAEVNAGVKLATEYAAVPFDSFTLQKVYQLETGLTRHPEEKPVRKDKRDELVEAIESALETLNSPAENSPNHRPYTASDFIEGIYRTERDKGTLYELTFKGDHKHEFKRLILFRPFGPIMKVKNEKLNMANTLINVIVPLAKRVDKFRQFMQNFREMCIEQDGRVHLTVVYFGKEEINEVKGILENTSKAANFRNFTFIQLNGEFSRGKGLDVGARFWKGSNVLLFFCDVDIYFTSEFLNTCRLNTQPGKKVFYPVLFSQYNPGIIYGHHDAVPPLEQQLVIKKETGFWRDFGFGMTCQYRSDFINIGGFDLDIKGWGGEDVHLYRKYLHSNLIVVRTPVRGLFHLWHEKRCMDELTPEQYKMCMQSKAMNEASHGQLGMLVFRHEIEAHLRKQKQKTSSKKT

Hepatitis C virus [6] = test: Antiviral activity against HCV J6/JFH/JC1 harboring D168V mutant infected in human Huh7.5 cells assessed as inhibition of viral replication measured after 72 hrs by qRT-PCR analysis; format: functional, organism-based, Hepacivirus hominis; settings: J6/JFH/JC1, Huh7.5, 72 h
Hepatitis C virus [7] = test: Antiviral activity against wild-type HCV J6/JFH/JC1 infected in human Huh7.5 cells assessed as inhibition of viral replication measured after 72 hrs by qRT-PCR analysis; format: functional, organism-based, Hepacivirus hominis; settings: J6/JFH/JC1, Huh7.5, 72 h
Procedure, shortened: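 Huh7.5 cells seeded at 3 × 10^4/cm2 and incubated 24 h. Infected with wild-type HCVcc stock (45 IU/cell) with compound or solvent control added at the same time. After 72 h, intracellular RNA measured by one-step qRT-PCR and core protein by Western blot. EC50 by Reed & Muench method, mean ± SD from three independent experiments.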

[8] = Resistance ratio of EC50 for antiviral activity against HCV J6/JFH/JC1 harboring D168V mutant infected in human Huh7.5 cells to EC50 for antiviral activity against wild-type HCV J6/JFH/JC1 infected in human Huh7.5 cells; format: functional
[9] = Inhibition of NS5A in HCV genotype 1b infected in HuH7.5Lcu-Neo cells assessed as reduction in viral replication by luciferase reporter gene assay; format: cell-based, Hepatitis C virus subtype 1b; settings: Hepatitis C virus
Hepatitis C virus [10] = test: Antiviral activity against HCV subgenomic replicon harboring I377-3'del.S infected in human GS4.3 cells assessed as inhibition of viral replication at 6.25 to 25 uM after 72 hrs by qRT-PCR analysis; format: functional, organism-based; settings: Hepacivirus hominis, dose 6.25-25 µM
Procedure, shortened: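 GS4.3 cells (Huh7 carrying HCV subgenomic replicon I377-3′del.S) seeded at 3 × 10^4/cm2, after 24 h treated with compound or solvent control. After 72 h intracellular RNA extracted and replicon RNA measured by qRT-PCR. Cytotoxicity checked by MTT at 72 h.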

Hepatitis C virus [11] = test: Antiviral activity against HCV J6/JFH/JC1 harboring A156T mutant infected in human Huh7.5 cells assessed as inhibition of viral replication measured after 72 hrs by qRT-PCR analysis; format: functional, organism-based, Hepacivirus hominis; settings: J6/JFH/JC1, Huh7.5, 72 h

Structure (SMILES)	selectivity ratio at 72 h [1]	EC50 [2] [µM]	CC50 at 72 h [3] [µM]	other results
COc1cc(/C=C/C=C/c2ccccc2)c(C(=O)O)c(O)c1CC=C(C)C	7	13.4	96.9	
COC(=O)c1c(CCc2ccccc2)cc(OC)c(CC=C(C)C)c1O	8	16.1	122	
COc1cc(/C=C/c2ccccc2)cc(O)c1CC=C(C)C	1.8	12	21.4	
COc1cc(/C=C(\C)c2ccccc2)c(C(=O)O)c(O)c1CC=C(C)C	45	1.7	76.8	
COc1cc(/C=C/c2ccc(F)cc2)c(C(=O)O)c(O)c1CC=C(C)C	46	1.49	69.2	
CCOC(=O)c1c(/C=C/c2ccccc2)cc(OC)c(CC=C(C)C)c1O	47	4.13	195	
CC(C)OC(=O)[C@H](C)N[P@](=O)(OC[C@H]1O[C@@H](n2ccc(=O)[nH]c2=O)[C@](C)(F)[C@@H]1O)Oc1ccccc1 [SOFOSBUVIR]				EC50 (Hepatitis C virus [4]): 0.29 µM
COc1cc(/C=C/c2ccc(O)cc2)c(C(=O)O)c(O)c1CC=C(C)C	49	0.33	16.1	
COC(=O)c1c(O)cc(OC)cc1/C=C/c1ccccc1				Activity [5]: Dose-dependent effect
COc1cc(/C=C/c2cccc(C)c2)c(C(=O)O)c(O)c1CC=C(C)C	42	1.95	82.5	
CC/C=C/c1cc(OC)c(CC=C(C)C)c(O)c1C(=O)OC	4	24.8	89.3	
COc1cc(/C=C/c2ccccc2C)c(C(=O)O)c(O)c1CC=C(C)C	9	5.92	55.3	
CC/C=C/c1cc(OC)c(CC=C(C)C)c(O)c1C(=O)O	71	1.02	72.9	
COc1cc(/C=C/c2cccs2)c(C(=O)O)c(O)c1CC=C(C)C	22	3.7	83	
COc1ccc2c(O[C@@H]3C[C@H]4C(=O)N[C@]5(C(=O)NS(=O)(=O)C6CC6)C[C@H]5/C=C\CCCCN(C)C(=O)[C@@H]4C3)cc(-c3nc(C(C)C)cs3)nc2c1C				EC50 (Hepatitis C virus [6]): 0.93 µM; EC50 (Hepatitis C virus [7]): 40 nM; Ratio EC50 [8]: 23.3
COc1cc(/C=C/c2ccc(C)cc2)c(C(=O)O)c(O)c1CC=C(C)C	13	6.54	82.9	
C/C=C/C[C@@H](C)[C@@H](O)[C@H]1C(=O)N[C@@H](CC)C(=O)N(C)[C@H](C)C(=O)N(CC)[C@@H](C(C)C)C(=O)N[C@@H](C(C)C)C(=O)N(C)[C@@H](CC(C)C)C(=O)N[C@@H](C)C(=O)N[C@H](C)C(=O)N(C)[C@@H](CC(C)C)C(=O)N(C)[C@@H](CC(C)C)C(=O)N(C)[C@@H](C(C)C)C(=O)N1C [ALISPORIVIR]				EC50 [9]: 0.0158 µM
COC(=O)c1c(/C=C/c2ccccc2)cc(OC)c(CC=C(C)C)c1O	> 41	4.87	> 200	
COC(=O)c1c(/C=C(\C)c2ccccc2)cc(OC)c(CC=C(C)C)c1O	35	2.89	102	
COc1cc(CCc2ccccc2)c(C(=O)O)c(O)c1CC=C(C)C [AMORFRUTIN A]	35	1.68	59.4	
CCC[C@H](NC(=O)[C@@H]1[C@H]2CCC[C@H]2CN1C(=O)[C@@H](NC(=O)[C@@H](NC(=O)c1cnccn1)C1CCCCC1)C(C)(C)C)C(=O)C(=O)NC1CC1	5700	0.008	44.9	EC50 (Hepatitis C virus [7]): 20 nM; Activity (Hepatitis C virus [10]): Active; EC50 (Hepatitis C virus [11]): 0.62 µM
COC(=O)N[C@H](C(=O)N1CCC[C@H]1c1ncc(-c2ccc(-c3ccc(-c4cnc([C@@H]5CCCN5C(=O)[C@@H](NC(=O)OC)C(C)C)[nH]4)cc3)cc2)[nH]1)C(C)C				EC50 (Hepatitis C virus [7]): 0.0177 nM
COc1cc(/C=C/c2ccccc2Cl)c(C(=O)O)c(O)c1CC=C(C)C	39	1.03	39.5	
